Test system: MS2 coat protein
Test: apparent Kd, MS2 coat protein; higher = weaker binding; RNA-MaP array; FMN 200 µM where present
Method in brief: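 In 100 mM Tris-HCl pH 7.5, 80 mM KCl, 4 mM MgCl2, BSA, DTT, yeast tRNA and Tween-20, SNAP-549-labelled MS2 coat protein was titrated from 0.7 or 1.5 nM, doubling to 3 µM, over designs transcribed by stalled E. coli RNA polymerase on Illumina sequencing-chip clusters. This was done first without ligand, then with ligand held constant. After green signal was normalised to red-channel RNA signal and control-cluster median Fmax, the apparent Kd was taken as the median of filtered per-cluster binding-curve fits.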

[1] = designed as: OFF switch for flavin mononucleotide, no ligand
[2] = ligand present: flavin mononucleotide, designed as: OFF switch for flavin mononucleotide
[3] = designed as: ON switch for flavin mononucleotide, no ligand
[4] = ligand present: flavin mononucleotide, designed as: ON switch for flavin mononucleotide

| Sequence | apparent Kd [1] [nM] | apparent Kd [2] [nM] | apparent Kd [3] [nM] | apparent Kd [4] [nM] |
| --- | --- | --- | --- | --- |
| GAUUAACAUGAGGAUCACCCAUGUGAGGAUAUGGAAUGGCACAUUGUUUGAUUCCCGUCUAGAAGGCACAUCUU | 44.5 | 41.6 | – | – |
| GAUUAACAUGAGGAUCACCCAUGUGAGGAUAUGGACUGGCUCACUUUUCGAUUCCCGUCUAGAAGGCGCAUCUU | 39.3 | 55.6 | – | – |
| GAUUCACAUGAGGAUCACCCAUGUGAGGAUAUCUAGGUGCGGAGGCUAAGACCUCCAGAGAGAAGGCACAUGGC | 24.2 | 36.8 | – | – |
| GAUUGAACCCAGAAGGCAUGAUCCACAUGAGGAUCACCCAUGUCGGUGAUGAGGAUAUGGCAUCGUCGCGCAGGGCACUAAUGA | – | – | 590 | 119 |
| GAUUUCGCAUGAGGAUAUGCUCGCAUUUCAAGAGCAGAAGGUAUGUCUUUAGACAUGAGGAUCACCCAUGUAGUUAAGAUUGAA | – | – | 24.3 | 14.7 |
| GAUUUUUCUGAGGAUAUUGCAUCACCCGAUCUAUAAGAAGGCAGAACAUGAGGAUCACCCAUGUGGGUUUCUAG | 22.1 | 45.6 | – | – |
| GCAAAGCCUGACAUGAGGAUCACCCAUGUUAGAUUGUUAUGUCAGGAUAUUGUCUAGACACUAGACAAGAAGGGAUGCUUUGCU | – | – | 366 | 34.2 |
| GCAAAGCCUGACAUGAGGAUCACCCAUGUUAGAUUGUUAUGUCAGGAUAUUGUCUAGCAACUAGACAAGAAGGGAUGCUUUGCC | – | – | 603 | 50.9 |
| GCACAUGAUACAGGAUAUGUUUUGGAUUUUAUAUGCAGUUAUAAUUUUUUGACAGAAGGGUAUACAUGAGGAUCACCCAUGUGC | 161 | 75 | – | – |
| GCACAUGGCAUAGGAUAUAGAACUUUACUUUAUAUAGGUAGUUACACUUAACUAGAAGGAUGUUACAUGAGGAUCACCCAUGUU | – | – | 25.4 | 20 |
| GCACGACAUGUAGGAUAUCGAGCGCCGGGCGCUCGAGAAGGACAUGAGGAUCACCCAUGUAUUCUGAGUGACCGAGGUCGUGCA | 53.9 | 557 | – | – |
| GCACGAGACUAAGGAUAUGGAGUGUCAACAUAAAACAUGAGGAUCACCCAUGUAAAGAGUACGAUUCAGAAGGUAGAGACGUGC | – | – | 41 | 23.6 |
| GCACGAGACUAAGGAUAUGGUGUACCUACAUGUAACAUGAGGAUCACCCAUGUGGUAAGUAUGAUUCAGAAGGUAGAGACGUGC | – | – | 33.2 | 20 |
| GCACGGCAUGUAGGAUAUCGAGCUCAAAGAGCUCGAGAAGGACAUGAGGAUCACCCAUGUGCUCACAGACAGUGAGCGCUGUGC | 25.1 | 91.5 | – | – |
| GCACGGCAUGUAGGAUAUCGAGCUCCGGGAGCUCGAGAAGGACAUGAGGAUCACCCAUGUGCUCACAGUGAGUGAGUGCUGUGC | 19.7 | 38.8 | – | – |
| GCACGGUAAGUGAGGAUAUACCUCUGGAUACAGAGGUAGAAGGCACAUGAGGAUCACCCAUGUCCUAGCCGUGC | 36.7 | 271 | – | – |
| GCACGGUAAGUGAGGAUAUACCUCUGGAUACAGAGGUAGAAGGCACAUGAGGAUCACCCAUGUUCCAGCCGUGC | 17.9 | 74.8 | – | – |
| GCACUCAAGUUAGGAUAUGGAUCGGAAAACGAUCCAGAAGGAAUAUGGGAACAUGAGGAUCACCCAUGUUCCACAAACGAGUGC | – | – | 40.9 | 22.1 |
| GCACUGCAGCGGCGCACGAGACAUGAGGAUCACCCAUGUGACAGAAGGGACUUGUUAAAGGUAGGUCAGGAUAUGUCUUAAAAG | – | – | 219 | 65.8 |
| GCACUGGAUGUAGGAUAUCAGGACGAUAAGUCCUGAGAAGGACAUGAGGAUCACCCAUGUAAAACUCACCAGUGCUAUAAUAUA | 12.8 | 17.7 | – | – |
| GCACUGGAUGUAGGAUAUCAGGACGAUAAGUCCUGAGAAGGACAUGAGGAUCACCCAUGUGAUUAUACCAGUGCAAAUAAUAUA | 30.7 | 274 | – | – |
| GCAGCAAUUUAAAACAUGAGGAUCACCCAUGUCGAGUGUUAUGAGGAUAUGCAUCGGAUGAAGAUGCAGAAGGCAUUGUGCUGC | – | – | 6.32 | 6.72 |
| GCAGCACUCAUUAACAUGAGGAUCACCCAUGUCAAAAGACAUGAGGAUAUGCAUCUGAAGAAGAUGCAGAAGGCAUUGUGCUGC | – | – | 555 | 25.6 |
| GCAGCGUAUGUAGGAUAUCGGUCAGUUUCUGACCGAGAAGGACAUGAGGAUCACCCAUGUAAAUUACCGACUUUGUCGGGCUGC | 6.67 | 8.62 | – | – |
| GCAGCUAUUAUUAUACAUGAGGAUCACCCAUGUUACAUGUGUAAGGAUAUUGAUGUUUAUAUAAUCAAGAAGGUACGAUGCUGC | – | – | 12.6 | 8.59 |
| GCAGGUAUACGAGGAUAUGGGUGGUACGGACAUGAGGAUCACCCAUGUCUCCCAGAAGGCGUAGCCUAACAUUAAGAGCAGGAG | – | – | 122 | 22.5 |
| GCAUAGGACAGAGGAUAUACGUGCUAGAGAUACUAGCAAAAUUUCCUCACAUGAGGAUCACCCAUGUAGAAGGCUGUCCUAUCG | 17.6 | 422 | – | – |
| GCAUCCAUAGUGAGGAUAUACCUCUGGAUACAUAGGUAGAAGGCACAUGAGGAUCACCCAUGUUCUUAGGAUGC | 28.7 | 35.4 | – | – |

| Sequence | apparent Kd [1] [nM] | apparent Kd [2] [nM] | apparent Kd [3] [nM] | apparent Kd [4] [nM] |
| --- | --- | --- | --- | --- |
| GCAUCGUCGACUGAUAAUGAGCCUAGAAGGCGGACAUGAGGAUCACCCAUGUCUGAUCCUCGGCCCGAGGAUAUAGGUUAAUGA | 12.1 | 8.65 | – | – |
| GCAUGCAAGUAGAAGGACAGAUAUUUUGAUACUGUAGGAUAUGCAGAAUCAUAUCCACAUGAUAACAUGAGGAUCACCCAUGUA | 11.6 | 10 | – | – |
| GCAUGGGCCGUCAGGAUAUAGGCGCCGUGAAGGUAUUAGAAGGGACAUGAGGAUCACCCAUGUAUGAGAAAAGA | 36.7 | 42.7 | – | – |
| GCAUGGUAUGAGAAGGCAUAAUUUAUCUAACAACAUGAUUACAUGAGGAUCACCCAUGUUUCCAAUGAGGAUAUCAUACCGUGC | 7.83 | 7.12 | – | – |
| GCAUGUUAUGUCAGGAUAUACCUAUGGAUACAUAGGUAGAAGGGACAUGAGGAUCACCCAUGUCCUAACCAUGC | 11.8 | 15.1 | – | – |
| GCCAAGCAAAAUAAAAUAAAUAAAACAUGAGGAUCACCCAUGUAGGAUAUGCUACACAAAGUGUAGCAGAAGGACAAGCUUGGC | 14.6 | 19 | – | – |
| GCCACGUCAGGAUAUCUGAUGUCUAACUUCGGUUAGACAUCAGAGAAGGGACAUGAGGAUCACCCAUGUGGCAA | 264 | 177 | – | – |
| GCCAGAGAAGGAUAUACGAGGAUCGAGUGGUCACACCUACAACAUGAGGAUCACCCAUGUAGAAGGUUUCGGCU | 13.9 | 16.3 | – | – |
| GCCAGGAUGUGAGGAUAUGCUGAGGAUAACUCAGCAGAAGGCACAUGAGGAUCACCCAUGUACACUUAUCAUAAAUACCCUGGC | 11.9 | 16.3 | – | – |
| GCCAUCACAUGAGGAUAUGCUCCCGUUUCGGGAGCAGAAGGCAUGUCAUCAGACAUGAGGAUCACCCAUGUAGUUAAGAUGGCA | – | – | 361 | 15.1 |
| GCCAUCACAUGAGGAUAUGCUCGGGUUUCCCGAGCAGAAGGCAUGUCAUAAGACAUGAGGAUCACCCAUGUAGGUAAGAUGGCA | – | – | 292 | 13.6 |
| GCCAUCGCAUGAGGAUAUGCUCCCGUUUCGGGAGCAGAAGGCAUGUCAUAAGACAUGAGGAUCACCCAUGUGGUAAAGAUGGCA | – | – | 237 | 10.3 |
| GCCAUCGCAUGAGGAUAUGCUCCGGUUUCCGGAGCAGAAGGCAUGUCACAAGACAUGAGGAUCACCCAUGUAGUUAAGAUGGCA | – | – | 185 | 8.88 |
| GCCAUCGCAUGAGGAUAUGCUCCGGUUUCCGGAGCAGAAGGUAUGUCAUAAGACAUGAGGAUCACCCAUGUAGGUAAGAUGGCA | – | – | 221 | 31.3 |
| GCCAUCGCAUGAGGAUAUGCUCGGGUUUCCCGAGCAGAAGGCAUGCCAUAAGACAUGAGGAUCACCCAUGUAGUUAAGAUGGCA | – | – | 5.36 | 5.4 |
| GCCAUCGCAUGAGGAUAUGCUCGGGUUUCCCGAGCAGAAGGCAUGUCAAAAGACAUGAGGAUCACCCAUGUAGUUAAGAUGGCA | – | – | 122 | 8.11 |
| GCCAUCGCAUGAGGAUAUGCUCGGGUUUCCCGAGCAGAAGGCAUGUCAUAAGACAUGAGGAUCACCCAUGUAGUUAAGAUGGCA | – | – | 813 | 35.9 |
| GCCCAGCCCAGGCCCACGGCAUCACAGGAUAUGCCGAUAACAUGAGGAUCACCCAUGUCAACUCCGCAGAAGGGUGAUAUCGUG | – | – | 121 | 22.1 |
| GCCCGGGCUAACAUGAGGAUCACCCAUGUGUUAUACUUAAUAUAGGAUAUGUUUAUACUUUUUGGGCAGAAGGAUGGCCCGGGC | – | – | 68.2 | 61.7 |
| GCCCUAAGGCGGGCCGACCAUACAUGAGGAUCACCCAUGUCGAGAAGGUGCUCACGGGUGGGUGGCAAGGAUAUCGGGUCGGAU | – | – | 77.1 | 41.4 |
| GCCGACCAGAAGUCGGUACGGAGGAGAAGGCGCCUCCUGGGUCCACAUGAGGAUCACCCAUGUGGCGAGGAUAUCCUCAGUUUU | 16.4 | 126 | – | – |
| GCCGGAUUUGUGAGGAUAUACCUAUGGAUACAUAGGUAGAAGGCACAUGAGGAUCACCCAUGUACCUCACCGGC | 16.7 | 69.2 | – | – |
| GCCUACUGGCGAGGAUAUUCUGUGCGGUUCCGGCUCGUGUCUGUUACAUGAGGAUCACCCAUGUGGGAGAAGGUGUCUGUGGCC | 7.53 | 7.41 | – | – |
| GCCUAUGUGGAGGAUAUCGACUUCGAAAGAAGUCGAGAAGGCCACACAUGAGGAUCACCCAUGUGAUGCCAGGC | 122 | 86 | – | – |
| GCCUCACAUGAGGAUCACCCAUGUCAGGAUAUAGGAGACGGUAGCUUUGCUGCCUUCGCUAGAAGGGACUGGCU | 33.5 | 55.4 | – | – |
| GCCUGAUCAACUCUAGGCCCAGACAGAAGGGCACACGGUCUAAGUCACAUGAGGAUCACCCAUGUGCAGGAUAUGUCUCGACUC | 8.03 | 21.4 | – | – |
| GCCUUACCGGUCAGGAUAUACAUUUGUUACUCCUUGUAGAAGGGACAUGAGGAUCACCCAUGUACAUUACAUUC | 19.4 | 20.4 | – | – |
